Test results as given in ChEMBL document CHEMBL1131049, “Antiviral activities of methylated nordihydroguaiaretic acids. 2. Targeting herpes simplex virus replication by the mutation insensitive transcription inhibitor tetra-O-methyl-NDGA” (J Med Chem, 1998).
“And” between values parts separate entries of the source, which are not always exact repeats. Equal entries are not always repeated.

Columns and labels:
[1] = Ralative safety was expressed as Selective index (TC50/IC50) at HSV-2 passage 3 in vero cells; format: functional
Method in brief: (§1)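 SI = TC50/IC50 per passage. IC50 comes from serial passage of HSV-1 Sm44 or HSV-2 Sav in Vero cells (100 TCID50, drug added 2 h p.i., CPE read-out, triplicates). TC50 comes from uninfected Vero cells by a tetrazolium viability assay, run three times in triplicate and averaged.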

[2] = Ralative safety was expressed as Selective index (TC50/IC50) at HSV-1 passage 1 in vero cells; format: functional; method in brief: as §1
Vero [3] = test: Comparative Potency (IC50s) at HSV-1 passage 8 in vero cells; format: functional, cell-based; conditions: Chlorocebus sabaeus
Method in brief: (§2)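 Vero cells infected with 100 TCID50 of HSV-1 (Sm44) or HSV-2 (Sav); compound in DMSO diluted in medium and added 2 h post-infection, triplicates per concentration. Passaging: virus recovered from cultures at the IC50 infected fresh Vero cells, and the IC50 was redetermined each passage.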

Vero [4] = test: Comparative Potency (IC50s) at HSV-1 passage 7 in vero cells; format: functional, cell-based; conditions: Chlorocebus sabaeus; method in brief: as §2
Vero [5] = test: Comparative Potency (IC50s) at HSV-1 passage 4 in vero cells; format: functional, cell-based; conditions: Chlorocebus sabaeus; method in brief: as §2
[6] = Ralative safety was expressed as Selective index (TC50/IC50) at HSV-1 passage 3 in vero cells; format: functional; method in brief: as §1
Vero [7] = test: Comparative Potency (IC50s) at HSV-1 passage 3 in vero cells; format: functional, cell-based; conditions: Chlorocebus sabaeus; method in brief: as §2
Vero [8] = test: Comparative Potency (IC50s) at HSV-2 passage 1 in vero cells; format: functional, cell-based; conditions: Chlorocebus sabaeus; method in brief: as §2
[9] = Ralative safety was expressed as Selective index (TC50/IC50) at HSV-1 passage 8 in vero cells; format: functional; method in brief: as §1
Vero [10] = test: Comparative Potency (IC50s) at HSV-1 passage 6 in vero cells; format: functional, cell-based; conditions: Chlorocebus sabaeus; method in brief: as §2
[11] = Ralative safety was expressed as Selective index (TC50/IC50) at HSV-1 passage 10 in vero cells; format: functional; method in brief: as §1
Vero [12] = test: Comparative Potency (IC50s) at HSV-1 passage 5 in vero cells; format: functional, cell-based; conditions: Chlorocebus sabaeus; method in brief: as §2
[13] = Ralative safety was expressed as Selective index (TC50/IC50) at HSV-1 passage 6 in vero cells; format: functional; method in brief: as §1
[14] = Ralative safety was expressed as Selective index (TC50/IC50) at HSV-1 passage 7 in vero cells; format: functional; method in brief: as §1
[15] = Ralative safety was expressed as Selective index (TC50/IC50) at HSV-1 passage 9 in vero cells; format: functional; method in brief: as §1
Vero [16] = test: Comparative Potency (IC50s) at HSV-2 passage 2 in vero cells; format: functional, cell-based; conditions: Chlorocebus sabaeus; method in brief: as §2
[17] = Ralative safety was expressed as Selective index (TC50/IC50) at HSV-2 passage 2 in vero cells; format: functional; method in brief: as §1
[18] = Ralative safety was expressed as Selective index (TC50/IC50) at HSV-2 passage 1 in vero cells; format: functional; method in brief: as §1
Vero [19] = test: Comparative Potency (IC50s) at HSV-1 passage 2 in vero cells; format: functional, cell-based; conditions: Chlorocebus sabaeus; method in brief: as §2
[20] = Ralative safety was expressed as Selective index (TC50/IC50) at HSV-2 passage 4 in vero cells; format: functional; method in brief: as §1
Vero [21] = test: Comparative Potency (IC50s) at HSV-1 passage 9 in vero cells; format: functional, cell-based; conditions: Chlorocebus sabaeus; method in brief: as §2
Vero [22] = test: Comparative Potency (IC50s) at HSV-2 passage 4 in vero cells; format: functional, cell-based; conditions: Chlorocebus sabaeus; method in brief: as §2
Vero [23] = test: Comparative Potency (IC50s) at HSV-2 passage 3 in vero cells; format: functional, cell-based; conditions: Chlorocebus sabaeus; method in brief: as §2
[24] = Ralative safety was expressed as Selective index (TC50/IC50) at HSV-1 passage 2 in vero cells; format: functional; method in brief: as §1
[25] = Ralative safety was expressed as Selective index (TC50/IC50) at HSV-1 passage 4 in vero cells; format: functional; method in brief: as §1
[26] = Ralative safety was expressed as Selective index (TC50/IC50) at HSV-1 passage 5 in vero cells; format: functional; method in brief: as §1
[27] = Mortality in 5 mice when intraperitoneally administered daily once for 7 days at dose 25 mg/kg; format: ADME, organism-based; design: dose 25 mg/kg, route intraperitoneal; conditions: mouse, in vivo, ip, 168 h
[28] = Relative safety was expressed as Selective index (TC50/IC50) at HSV-2 passage 4 in vero cells; format: functional; method in brief: as §1
Vero [29] = test: Comparative Potency (IC50s) at HSV-1 passage 10 in vero cells; format: functional, cell-based, Chlorocebus sabaeus; method in brief: as §2
[30] = Mortality in 5 mice when intraperitoneally administered daily once for 7 days at dose 100 mg/kg; format: ADME, organism-based; design: dose 100 mg/kg, route intraperitoneal; conditions: mouse, in vivo, ip, 168 h
[31] = Relative safety was expressed as Selective index (TC50/IC50) at HSV-1 passage 6 in vero cells; format: functional; method in brief: as §1
[32] = Relative safety was expressed as Selective index (TC50/IC50) at HSV-1 passage 7 in vero cells; format: functional; method in brief: as §1
[33] = Mortality in 5 mice when intraperitoneally administered daily twice for 5 days at dose 50 mg/kg; format: ADME, organism-based; design: dose 50 mg/kg, route intraperitoneal; conditions: mouse, in vivo, ip, 120 h
[34] = Relative safety was expressed as Selective index (TC50/IC50) at HSV-1 passage 2 in vero cells; format: functional; method in brief: as §1
[35] = Relative safety was expressed as Selective index (TC50/IC50) at HSV-1 passage 8 in vero cells; format: functional; method in brief: as §1
[36] = Relative safety was expressed as Selective index (TC50/IC50) at HSV-1 passage 10 in vero cells; format: functional; method in brief: as §1
Mus musculus [37] = test: Percent Change in body weight of 5 mice when intraperitoneally administered daily once for 1 day at dose 300 mg/kg; format: functional; conditions: route intraperitoneal
[38] = Relative safety was expressed as Selective index (TC50/IC50) at HSV-2 passage 1 in vero cells; format: functional; method in brief: as §1
[39] = Relative safety was expressed as Selective index (TC50/IC50) at HSV-1 passage 5 in vero cells; format: functional; method in brief: as §1
[40] = Relative safety was expressed as Selective index (TC50/IC50) at HSV-2 passage 2 in vero cells; format: functional; method in brief: as §1
[41] = Relative safety was expressed as Selective index (TC50/IC50) at HSV-2 passage 3 in vero cells; format: functional; method in brief: as §1
[42] = Relative safety was expressed as Selective index (TC50/IC50) at HSV-1 passage 9 in vero cells; format: functional; method in brief: as §1
[43] = Relative safety was expressed as Selective index (TC50/IC50) at HSV-1 passage 1 in vero cells; format: functional; method in brief: as §1
[44] = Relative safety was expressed as Selective index (TC50/IC50) at HSV-1 passage 4 in vero cells; format: functional; method in brief: as §1
[45] = Relative safety was expressed as Selective index (TC50/IC50) at HSV-1 passage 3 in vero cells; format: functional; method in brief: as §1
Mus musculus [46] = test: Percent Change in body weight of 5 mice when intraperitoneally administered daily once for 7 days at dose 50 mg/kg; format: functional; conditions: route intraperitoneal
[47] = Mortality in 5 mice when intraperitoneally administered daily once for 7 days at dose 50 mg/kg; format: ADME, organism-based; design: dose 50 mg/kg, route intraperitoneal; conditions: mouse, in vivo, ip, 168 h

**Q.** Which results are given for Nc1nc2c(ncn2COCCO)c(=O)[nH]1 [ACYCLOVIR]?
**A.** Selectivity index [1]: 70; Selectivity index [2]: 589; IC50 (Vero [3]): 444 µM; IC50 (Vero [4]): 190 µM; IC50 (Vero [5]): 138 µM; Selectivity index [6]: 50; IC50 (Vero [7]): > 88.8 µM; IC50 (Vero [8]): 6.66 µM; Selectivity index [9]: 23; IC50 (Vero [10]): 131 µM; Selectivity index [11]: 10; IC50 (Vero [12]): 111 µM; Selectivity index [13]: 34; Selectivity index [14]: 23; Selectivity index [15]: 11; IC50 (Vero [16]): > 44.4 µM; Selectivity index [17]: 100; Selectivity index [18]: 667; IC50 (Vero [19]): 37.8 µM; Selectivity index [20]: 50; IC50 (Vero [21]): 379 µM; IC50 (Vero [22]): > 88.8 µM; IC50 (Vero [23]): 62.8 µM; Selectivity index [24]: 117; Selectivity index [25]: 32; Selectivity index [26]: 40

**Q.** For COc1ccc(C[C@@H](C)[C@@H](C)Cc2ccc(OC)c(OC)c2)cc1OC [TERAMEPROCOL], which Mortality [27] is on record?
**A.** 0

**Q.** And the IC50 (Vero [3])?
**A.** 9.91 µM

**Q.** And the Selectivity index [28]?
**A.** 14.4

**Q.** And the IC50 (Vero [4])?
**A.** 6.98 µM

**Q.** And the IC50 (Vero [29])?
**A.** 11.7 µM and 4.47 µM

**Q.** What about the Mortality [30] of the same molecule?
**A.** 0

**Q.** What about the Selectivity index [31] of the same molecule?
**A.** 22.9

**Q.** What about the IC50 (Vero [5]) of the same molecule?
**A.** 5.97 µM

**Q.** And the IC50 (Vero [7])?
**A.** 8.24 µM

**Q.** What about the Selectivity index [32] of the same molecule?
**A.** 22.9

**Q.** And the IC50 (Vero [8])?
**A.** 4.18 µM

**Q.** What about the Mortality [33] of the same molecule?
**A.** 1

**Q.** What about the IC50 (Vero [10]) of the same molecule?
**A.** 6.98 µM

**Q.** And the IC50 (Vero [12])?
**A.** 6.48 µM

**Q.** What about the Selectivity index [34] of the same molecule?
**A.** 36.4

**Q.** And the Selectivity index [35]?
**A.** 16.1

**Q.** What about the IC50 (Vero [16]) of the same molecule?
**A.** 11.1 µM

**Q.** And the Selectivity index [36]?
**A.** 33.5

**Q.** What about the IC50 (Vero [19]) of the same molecule?
**A.** 4.4 µM

**Q.** And the Change (Mus musculus [37])?
**A.** -2.66%

**Q.** What about the Selectivity index [38] of the same molecule?
**A.** 38.3

**Q.** And the Selectivity index [39]?
**A.** 24.7

**Q.** What about the IC50 (Vero [21]) of the same molecule?
**A.** 8.82 µM

**Q.** And the IC50 (Vero [22])?
**A.** 11.1 µM

**Q.** What about the Selectivity index [40] of the same molecule?
**A.** 14.4

**Q.** What about the IC50 (Vero [23]) of the same molecule?
**A.** 11.1 µM

**Q.** What about the Selectivity index [41] of the same molecule?
**A.** 14.4

**Q.** And the Selectivity index [42]?
**A.** 18.1

**Q.** And the Selectivity index [43]?
**A.** 13.7

**Q.** And the Selectivity index [44]?
**A.** 26.8

**Q.** And the Selectivity index [45]?
**A.** 19.4

**Q.** And the Change (Mus musculus [46])?
**A.** -2.8%

**Q.** What about the Mortality [47] of the same molecule?
**A.** 0
